According to the M2OR odorant receptor database:
Positions count from the first letter of the chain named.

How the values were obtained:
Conditions in all cases: stereoisomer not certain
O13C8 A19D = system: T1, O13C8 A19D
T1 sequence (whole entry): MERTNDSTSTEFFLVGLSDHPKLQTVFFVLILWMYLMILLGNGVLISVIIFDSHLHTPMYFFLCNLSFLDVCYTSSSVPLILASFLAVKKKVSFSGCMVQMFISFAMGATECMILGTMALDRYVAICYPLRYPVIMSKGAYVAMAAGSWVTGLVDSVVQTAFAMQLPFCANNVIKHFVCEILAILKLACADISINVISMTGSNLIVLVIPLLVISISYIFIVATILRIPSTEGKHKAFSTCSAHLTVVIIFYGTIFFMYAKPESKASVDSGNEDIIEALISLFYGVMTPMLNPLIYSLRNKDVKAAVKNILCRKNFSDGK
Procedure, shortened: (§1)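 Each entry records the cell line, G-protein, co-transfected protein and tags used. Methods varied with the source, often transient luciferase assays in mammalian cell lines. A receptor–molecule pair is called responsive (active) if the original authors judged its signal statistically different from baseline and non-responsive (inactive) otherwise.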

O13C9 H17L V19G L23H = system: T2, O13C9 H17L V19G L23H
T2 sequence (whole entry): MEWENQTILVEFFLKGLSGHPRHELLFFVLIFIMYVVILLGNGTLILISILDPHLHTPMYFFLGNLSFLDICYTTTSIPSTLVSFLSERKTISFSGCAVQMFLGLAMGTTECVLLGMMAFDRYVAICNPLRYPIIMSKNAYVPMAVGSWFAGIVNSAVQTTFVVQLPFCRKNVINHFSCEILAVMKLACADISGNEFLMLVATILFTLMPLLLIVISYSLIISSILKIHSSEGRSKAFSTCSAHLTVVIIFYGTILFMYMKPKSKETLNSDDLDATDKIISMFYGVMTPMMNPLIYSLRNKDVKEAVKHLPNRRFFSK
Procedure, shortened: as §1

O13C9 Q6H = system: T3, O13C9 Q6H
T3 sequence (whole entry): T2 sequence (whole entry) with Q6H, L17H, G19V, H23L
Procedure, shortened: as §1

O13F1 F18S T254M = system: T4, O13F1 F18S T254M
T4 sequence (whole entry): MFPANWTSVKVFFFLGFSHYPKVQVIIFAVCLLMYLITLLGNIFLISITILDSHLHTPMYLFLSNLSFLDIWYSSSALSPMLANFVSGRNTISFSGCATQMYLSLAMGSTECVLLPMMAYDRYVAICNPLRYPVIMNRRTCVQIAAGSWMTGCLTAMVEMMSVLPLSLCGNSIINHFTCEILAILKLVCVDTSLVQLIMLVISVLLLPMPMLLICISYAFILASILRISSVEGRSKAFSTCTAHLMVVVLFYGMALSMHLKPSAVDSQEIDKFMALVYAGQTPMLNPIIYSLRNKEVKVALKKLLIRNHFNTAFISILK
Procedure, shortened: as §1

O13F1 F18S = system: T5, O13F1 F18S
T5 sequence (whole entry): T4 sequence (whole entry) with M254T
Procedure, shortened: as §1

O13G1 K46I M146L = system: T6, O13G1 K46I M146L
T6 sequence (whole entry): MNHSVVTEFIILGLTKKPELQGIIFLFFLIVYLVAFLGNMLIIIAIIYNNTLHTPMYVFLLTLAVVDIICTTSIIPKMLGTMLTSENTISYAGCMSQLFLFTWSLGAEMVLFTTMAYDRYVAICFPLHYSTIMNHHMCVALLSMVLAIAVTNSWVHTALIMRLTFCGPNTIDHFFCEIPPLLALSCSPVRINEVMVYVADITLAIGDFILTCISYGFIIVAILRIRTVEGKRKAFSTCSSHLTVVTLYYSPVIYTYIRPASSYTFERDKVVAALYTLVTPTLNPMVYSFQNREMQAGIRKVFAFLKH
Procedure, shortened: as §1

O13G1 = system: T7, O13G1
T7 sequence (whole entry): T6 sequence (whole entry) with I46K, I132V, L146M
Procedure, shortened: as §1

O13H1 Y266S = system: T8, O13H1 Y266S
T8 sequence (whole entry): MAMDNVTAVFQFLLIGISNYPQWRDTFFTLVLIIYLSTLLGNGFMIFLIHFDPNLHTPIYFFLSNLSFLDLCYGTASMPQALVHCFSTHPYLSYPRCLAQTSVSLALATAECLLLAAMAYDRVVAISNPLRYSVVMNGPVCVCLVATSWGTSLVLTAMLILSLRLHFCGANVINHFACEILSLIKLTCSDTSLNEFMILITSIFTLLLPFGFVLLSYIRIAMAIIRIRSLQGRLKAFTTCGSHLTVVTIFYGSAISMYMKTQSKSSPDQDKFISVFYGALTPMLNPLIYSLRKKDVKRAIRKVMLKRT
Procedure, shortened: as §1

O13J1 = system: T9, O13J1
T9 sequence (whole entry): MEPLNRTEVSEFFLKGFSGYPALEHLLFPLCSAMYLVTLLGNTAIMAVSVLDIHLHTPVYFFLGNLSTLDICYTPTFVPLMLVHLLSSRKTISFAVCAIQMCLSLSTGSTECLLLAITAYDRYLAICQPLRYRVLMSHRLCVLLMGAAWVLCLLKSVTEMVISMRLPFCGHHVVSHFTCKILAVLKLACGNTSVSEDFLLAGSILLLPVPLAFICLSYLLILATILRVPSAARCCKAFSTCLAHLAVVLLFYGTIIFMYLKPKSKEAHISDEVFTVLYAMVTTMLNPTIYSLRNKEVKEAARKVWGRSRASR
Procedure, shortened: as §1

O1440 = system: T10, O1440
T10 sequence (whole entry): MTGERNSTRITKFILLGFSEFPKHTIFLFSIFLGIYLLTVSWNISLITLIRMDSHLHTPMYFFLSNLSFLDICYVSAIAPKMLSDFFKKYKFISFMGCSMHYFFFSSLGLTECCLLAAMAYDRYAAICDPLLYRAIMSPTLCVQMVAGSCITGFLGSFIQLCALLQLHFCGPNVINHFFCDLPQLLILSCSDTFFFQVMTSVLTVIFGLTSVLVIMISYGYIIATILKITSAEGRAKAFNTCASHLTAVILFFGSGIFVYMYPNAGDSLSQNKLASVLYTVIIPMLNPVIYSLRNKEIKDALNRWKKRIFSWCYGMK
Procedure, shortened: as §1

Measured: odorant receptor agonist call

CC1=C(O)C(=O)OC1C (centres undefined)
not listed: O1440
inactive: all other assays above

CC1CCCCCCCCCCCC(=O)C1 (centres undefined)
active: O1440

O=C1CCCCCCCCC1
inactive: O1440

CC(=O)c1c(C)c([N+](=O)[O-])c(C(C)(C)C)c([N+](=O)[O-])c1C
active: O1440

CCCCCCCCCCCCCC(C)=O
inactive: O1440

CC1=NC(C)C(C)S1 (centres undefined)
not listed: O1440
inactive: all other assays above

C1CCCCCCCCCCCCCC1
inactive: O1440

O=C1CCCCCCCCCCCCCC1
active: O1440

CC1C(C)(C)C2=C(C(=O)CCC2)C1(C)C (centres undefined)
inactive: O1440

O=C1CCCC=CCCCCCCCCCC1
active: O1440

CCCC(S)CCOC(C)=O (centres undefined)
not listed: O1440
inactive: all other assays above

CCC(=O)OCC(C)(C)OC(C)C1CCCC(C)(C)C1 (centres undefined)
inactive: O1440

CCCCCCC=CCCC=O
not listed: O13F1 F18S T254M | O1440
inactive: all other assays above

O=C1C=CCCCCCCCCCCCCO1
active: O1440

O=C1CCCCCCC=CCCCCCCC1
active: O1440

CC1CCCCCCCCCCCCC(=O)C1 (centres undefined)
active: O1440

CCCCCCCC(=O)CCCCCCC
inactive: O1440

OC1CCCCCCCCCCCCCC1
active: O1440

O=C1CCCCCCCCCC1
inactive: O1440

Cc1cnc(C)c(C)n1
not listed: O1440
inactive: all other assays above

CC1CC=CCCCCCCCCCC(=O)C1 (centres undefined)
active: O1440

CCC1OC(C)=C(O)C1=O (centres undefined)
not listed: O1440
inactive: all other assays above

CCC1OC(=O)C(O)=C1C (centres undefined)
not listed: O1440
inactive: all other assays above

CC1=C(O)C(=O)C(C)O1 (centres undefined)
not listed: O1440
inactive: all other assays above

CC1CC=CCCCCCCCCC(=O)C1 (centres undefined)
active: O1440

O=C1CCCCCC=CCCCCCCCCO1
active: O1440
